Experimental findings from ChEMBL document CHEMBL2040794, “Synthesis and structure-activity analysis of new phosphonium salts with potent activity against African trypanosomes” (J Med Chem, 2012) are described below.

pEC50: −log10 of the molar value.

The subject of data set [1] is Trypanosoma brucei brucei. Put plainly: Resistance factor, ratio of EC50 for diminazene-, pentamidine-, and melaminophenyl arsenical-resistant HAPT1-deficient Trypanosoma brucei brucei B48 to EC50 for wild type Trypanosoma brucei brucei Lister 427. Format: functional. In a few lines:
(§1)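 Resistance factor is the EC50 in the resistant line (TbAT1-KO or B48) divided by the EC50 in wild-type s427. […] Resistant and wild-type EC50s were compared by Student t-test.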

The test system of data set [2] is Trypanosoma brucei rhodesiense. As to the kind of experiment: Antitrypanosomal activity against Trypanosoma brucei rhodesiense STIB900 infected in rat L6 cells after 72 hrs by alamar blue assay. Format: functional, organism-based.
Data set [3] concerns Trypanosoma brucei brucei. As to the kind of experiment: Resistance factor, ratio of EC50 for diminazene aceturate-resistant TbAT1 gene-deficient Trypanosoma brucei brucei AT1-KO to EC50 for wild type Trypanosoma brucei brucei Lister 427. Format: functional. In a few lines:
as §1

The nature of data set [4]: Selectivity index, ratio of EC50 for rat L6 cells to EC50 for Trypanosoma brucei rhodesiense STIB900. Format: toxicity, cell-based. As to conditions: for selectivity ratio: L6 cells, read-out: Ratio EC50; for Ratio EC50: l6. In a few lines:
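Ratio of EC₅₀ in L6 cells to EC₅₀ against T. b. rhodesiense STIB900, both from Alamar blue assays.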

For data set [5], the system named is Trypanosoma brucei brucei. Put plainly: Antitrypanosomal activity against diminazene aceturate-resistant TbAT1 gene-deficient Trypanosoma brucei brucei AT1-KO after 3 days by alamar blue assay. Format: functional, organism-based. In a few lines: (§2)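 Bloodstream-form T. b. brucei (wild-type s427; TbAT1-KO, made from s427 by TbAT1 deletion; B48, selected from TbAT1-KO in vitro on pentamidine, lacking functional HAPT1). Cells were exposed to compound for 48 h, then resazurin (Alamar blue) was added for a further 24 h. A single fluorescence reading gave EC50.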

The nature of data set [6]: Selectivity index, ratio of EC50 for human HEK cells to EC50 for wild type Trypanosoma brucei brucei Lister 427. Format: toxicity, cell-based, HEK293. As to conditions: for selectivity ratio: HEK cells, read-out: Ratio EC50. In a few lines:
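Ratio of EC₅₀ in HEK cells to EC₅₀ in wild-type T. b. brucei s427, both from resazurin assays.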

Data set [7] is described as follows: Cytotoxicity against human HEK cells after 3 days by alamar blue assay. Format: cell-based, HEK293. The gist of the method:
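Human embryonic kidney cells tested by resazurin (Alamar blue) assay: 48 h with compound, then 24 h more after dye addition, single reading; EC₅₀ derived.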

The subject of data set [8] is Trypanosoma brucei brucei. As to the kind of experiment: Antitrypanosomal activity against diminazene-, pentamidine-, and melaminophenyl arsenical-resistant HAPT1-deficient Trypanosoma brucei brucei B48 after 3 days by alamar blue assay. Format: functional, organism-based. In a few lines:
as §2

Data set [9] relates to Trypanosoma brucei brucei. As to the kind of experiment: Antitrypanosomal activity against wild type Trypanosoma brucei brucei Lister 427 after 3 days by alamar blue assay. Format: functional, organism-based. In a few lines: as §2
For data set [10], the system named is L6. As to the kind of experiment: Cytotoxicity against rat L6 cells after 72 hrs by alamar blue assay. Format: cell-based.
Setting [11] is: Trypanosoma brucei, STIB900, 72 h.
[12] abbreviates: Trypanosoma brucei, AT1-KO, 72 h.
[13] abbreviates: Trypanosoma brucei, Lister 427, 72 h.

Turning to `COc1ccccc1[P+](Cc1ccc(C(=O)c2ccc(C[P+](c3ccccc3OC)(c3ccccc3OC)c3ccccc3OC)cc2)cc1)(c1ccccc1OC)c1ccccc1OC.[Br-].[Br-]`, the figures for the “Ratio EC50” value in data set [1] and in [3] were 0.7 and 1.5, respectively. Besides, the pEC50 was 6.70 in data set [2] (setting [11]); 6.80 in data set [5] (setting [12]); 3.88 in data set [7] (Homo sapiens, HEK293, 72 h); 7.10 in data set [8] (Trypanosoma brucei, B48, 72 h); 6.96 in data set [9] (setting [13]); 5.05 in data set [10] (Rattus norvegicus, L6, 72 h). Also, the selectivity ratio turned out to be 45 in data set [4] and 1180 in data set [6].

On to `Cc1ccc([P+](Cc2ccc(S(=O)(=O)c3ccc(C[P+](c4ccc(C)cc4)(c4ccc(C)cc4)c4ccc(C)cc4)cc3)cc2)(c2ccc(C)cc2)c2ccc(C)cc2)cc1.[Br-].[Br-]`, for which the entries for the “Ratio EC50” value in data set [1] and in data set [3] were 1.2 and 1.1, respectively. Besides, the pEC50 in [2] (setting [11]) was 6.76; in data set [5] (setting [12]), 6.60; in [7] (Homo sapiens, HEK293, 72 h), under 3.52; in data set [8] (Trypanosoma brucei, B48, 72 h) it was 6.57; in data set [9] (setting [13]), 6.64; in data set [10] (Rattus norvegicus, L6, 72 h), 4.66. For the same compound, the figures for the selectivity ratio in [4] and in data set [6] were 127 and over 1300, respectively.

For the compound `Cc1ccc([P+](Cc2ccc(Cc3ccc(C[P+](c4ccc(C)cc4)(c4ccc(C)cc4)c4ccc(C)cc4)cc3)cc2)(c2ccc(C)cc2)c2ccc(C)cc2)cc1.[Br-].[Br-]`, the results for the “Ratio EC50” value in data set [1] and in [3] were 0.9 and 1, respectively. Besides, the pEC50 in data set [2] (setting [11]) was 7.00; in data set [5] (setting [12]), 7.10; in data set [7] (Homo sapiens, HEK293, 72 h) it was 3.63; in [8] (Trypanosoma brucei, B48, 72 h) it was 7.13; in data set [9] (setting [13]) it was 7.10; in data set [10] (Rattus norvegicus, L6, 72 h) it was 5.63. The results for the selectivity ratio in data set [4] and in data set [6] were 24 and 2900, respectively.

For the compound `COc1ccccc1[P+](Cc1ccc(C(=O)c2ccccc2)cc1)(c1ccccc1OC)c1ccccc1OC.[Br-]`, the “Ratio EC50” value in data set [1] came to 0.7; in data set [3], 1.1. The pEC50 is 6.42 in data set [2] (setting [11]); 6.66 in [5] (setting [12]); 4.20 in data set [7] (Homo sapiens, HEK293, 72 h); 6.82 in [8] (Trypanosoma brucei, B48, 72 h); 6.68 in data set [9] (setting [13]); 5.40 in data set [10] (Rattus norvegicus, L6, 72 h). For the same compound, the results for the selectivity ratio in data set [4] and in [6] were 10 and 306, respectively.

As for `Cc1ccc([P+](Cc2ccc(C(=O)c3ccc(C[P+](c4ccc(C)cc4)(c4ccc(C)cc4)c4ccc(C)cc4)cc3)cc2)(c2ccc(C)cc2)c2ccc(C)cc2)cc1.[Br-].[Br-]`, the “Ratio EC50” value in data set [1] was determined as 0.8; in [3], 1.6; in [4], 49; in data set [6] (hek293) it was 1266. In addition, the pEC50 was 6.66 in data set [2]; 7.74 in data set [5]; 3.85 in [7] (hek293); 7.05 in data set [8] (Trypanosoma brucei, B48, 72 h); 6.96 in data set [9] (setting [13]); 4.97 in data set [10] (l6).

For the compound `O=C(c1ccc(C[P+](c2cccc3ccccc23)(c2cccc3ccccc23)c2cccc3ccccc23)cc1)c1ccc(C[P+](c2cccc3ccccc23)(c2cccc3ccccc23)c2cccc3ccccc23)cc1.[Br-].[Br-]`, the entries for the “Ratio EC50” value in data set [1] and in [3] were 1 and 1.8, respectively. Moreover, the pEC50 was 6.40 in data set [2] (setting [11]); 6.47 in data set [5] (setting [12]); 4.04 in data set [7] (Homo sapiens, HEK293, 72 h); 6.74 in data set [8] (Trypanosoma brucei, B48, 72 h); 6.74 in [9] (setting [13]); 5.31 in [10] (Rattus norvegicus, L6, 72 h). For the same compound, the selectivity ratio was found to be 12 in [4] and 502 in [6].

Take `CCCC[P+](CCCC)(CCCC)Cc1ccc(C(=O)c2ccc(C[P+](CCCC)(CCCC)CCCC)cc2)cc1.[Br-].[Br-]`: the “Ratio EC50” value in data set [1] was 3.4; in data set [3], 2.7. Besides, the pEC50 in [2] (setting [11]) is 6.45; in [5] (setting [12]), 5.88; in [7] (Homo sapiens, HEK293, 72 h), under 3.52; in data set [8] (Trypanosoma brucei, B48, 72 h), 5.79; in [9] (setting [13]), 6.32; in data set [10] (Rattus norvegicus, L6, 72 h), 3.95. The selectivity ratio is 315 in [4] and over 620 in data set [6].

For the compound `Cc1ccc([P+](Cc2ccc(CCc3ccc(C[P+](c4ccc(C)cc4)(c4ccc(C)cc4)c4ccc(C)cc4)cc3)cc2)(c2ccc(C)cc2)c2ccc(C)cc2)cc1.[Br-].[Br-]`, the “Ratio EC50” value in [1] is listed as 1; in data set [3] it was 1; in [4], 7.8. Further, the pEC50 in data set [2] (setting [11]) was 7.08; in [5], 6.82; in [7] (Homo sapiens, HEK293, 72 h), 4.49; in data set [8], 6.82; in [9], 6.82; in data set [10] (l6), 6.18. Further, the selectivity ratio in data set [6] came to 213.

`C[P+](Cc1ccc(C(=O)c2ccc(C[P+](C)(c3ccccc3)c3ccccc3)cc2)cc1)(c1ccccc1)c1ccccc1.[Br-].[Br-]`: the “Ratio EC50” value in data set [1] is listed as 1.3; in data set [3], 1.4. Moreover, the pEC50 in [2] (setting [11]) was 6.18; in data set [5] (setting [12]) it was 5.68; in data set [7] (Homo sapiens, HEK293, 72 h) it was under 3.52; in [8] (Trypanosoma brucei, B48, 72 h), 5.69; in data set [9] (setting [13]), 5.82; in [10] (Rattus norvegicus, L6, 72 h) it was 3.94. In addition, the values for the selectivity ratio in [4] and in [6] were 177 and over 200, respectively.

As for `CCCCCCCC[P+](CCCCCCCC)(CCCCCCCC)Cc1ccc(C(=O)c2ccc(C[P+](CCCCCCCC)(CCCCCCCC)CCCCCCCC)cc2)cc1.[Br-].[Br-]`, the “Ratio EC50” value came to 1.1 in data set [1] and 1.4 in data set [3]. The pEC50 in data set [2] (setting [11]) was 6.66; in data set [5] (setting [12]) it was 7.21; in data set [7] (Homo sapiens, HEK293, 72 h), 4.57; in data set [8] (Trypanosoma brucei, B48, 72 h) it was 7.35; in data set [9] (setting [13]) it was 7.38; in data set [10] (Rattus norvegicus, L6, 72 h) it was 6.00. Also, the results for the selectivity ratio in [4] and in data set [6] were 5 and 639, respectively.

As to `O=C(c1ccc(C[P+](c2cccs2)(c2cccs2)c2cccs2)cc1)c1ccc(C[P+](c2cccs2)(c2cccs2)c2cccs2)cc1.[Br-].[Br-]`, the “Ratio EC50” value in data set [1] stood at 1; in [3] it was 1.6. The pEC50 in [2] (setting [11]) was 6.54; in data set [5] (setting [12]) it was 6.28; in [7] (Homo sapiens, HEK293, 72 h) it was 3.59; in [8] (Trypanosoma brucei, B48, 72 h) it was 6.48; in data set [9] (setting [13]), 6.48; in data set [10] (Rattus norvegicus, L6, 72 h), 4.78. The figures for the selectivity ratio in [4] and in data set [6] were 58 and 785, respectively.

Regarding `CC(C)[P+](Cc1ccc(Cc2ccc(C[P+](c3ccccc3)(c3ccccc3)C(C)C)cc2)cc1)(c1ccccc1)c1ccccc1.[Br-].[Br-]`, the “Ratio EC50” value in [1] was determined as 1; in data set [3] it was 0.9. In addition, the pEC50 was 6.27 in data set [2] (setting [11]); 6.40 in data set [5] (setting [12]); under 3.52 in data set [7] (Homo sapiens, HEK293, 72 h); 6.37 in data set [8] (Trypanosoma brucei, B48, 72 h); 6.36 in data set [9] (setting [13]); 5.46 in [10] (Rattus norvegicus, L6, 72 h). Also, the figures for the selectivity ratio in data set [4] and in data set [6] were 6.4 and over 680, respectively.

For the compound `Cc1ccc([P+](CCc2ccc(CCc3ccc(CC[P+](c4ccc(C)cc4)(c4ccc(C)cc4)c4ccc(C)cc4)cc3)cc2)(c2ccc(C)cc2)c2ccc(C)cc2)cc1.[Cl-].[Cl-]`, the “Ratio EC50” value in [1] amounted to 0.7; in data set [3], 0.8. Further, the pEC50 was 7.57 in data set [2] (setting [11]); 7.03 in [5] (setting [12]); 4.89 in data set [7] (Homo sapiens, HEK293, 72 h); 7.05 in [8] (Trypanosoma brucei, B48, 72 h); 6.90 in [9] (setting [13]); 5.96 in data set [10] (Rattus norvegicus, L6, 72 h). Also, the figures for the selectivity ratio in [4] and in data set [6] were 40.3 and 103, respectively.
